Shown are actives, neighbours in structure and some others; about 1.6% of the full set was active somewhere.
MT1-MMP act inh = blocks activation of human MT1-MMP; HT1080 RFP-PRO-GFP cells, GFP/RFP ratio fluorescence, overnight; percent of plate control window, DMSO zero; GFP/RFP ratio change, % at 20 µM; 0.061% of 360,000 active; P50281;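 active means GFP/RFP ratio change of at least 30% with cell ATP level not reduced by more than half and red fluorescence within 50% of control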
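Test system: HT1080 cells expressing an RFP-PRO-GFP fluorescent reporter construct / Compound dosing: single-point 20 µM compound, 1% DMSO / Schedule: cells overnight before dosing, compound overnight, 37 °C, 5% CO2 / Evaluation: GFP/RFP fluorescence ratio / Control set: DMSO and RFP-L50D-GFP cell wells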
SKN-1 inh = C. elegans SKN-1 inhibition. AID 624304. inhibition, % at 21.8 µM. C. elegans VP596 Pgst-4::GFP/RFP ratio, acrylamide-induced, 24 h. 0.49% of 360,000 active;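 active means interference check ratio from 0.5 to 1.5 plus GFP to RFP signal ratio inhibition reaching or exceeding a fixed threshold, cut at about 30% in these data, passing the limit was not always enough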
Rin1 Abl inh = human Rin1-Abl interaction inhibition; P00519+Q13671; TR-FRET Rin1/Abl binding, biochemical; inhibition, % at 7.35 µM; 0.4% of 360,000 active; AID 588664; in the data active means inhibition above about 5%, passing the limit was not always enough
Tb MetRS inh = blocks T. brucei methionyl-tRNA synthetase activity; purified T. brucei MetRS, ATP depletion, Kinase-Glo luminescence; 0.4% of 360,000 active; AID 624268; inhibition, % at 11.9 µM;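 active means inhibition above a per-plate cutoff of the control wells' mean inhibition plus 3 SD, cut at about 5.5% in these data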;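 further: 0% = DMSO wells median and 100% = median of wells with control inhibitor compound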
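Material: T. brucei methionyl-tRNA synthetase, purified; reagent: substrates ATP, L-methionine and bulk Escherichia coli tRNA; dosing: 11.9 µM single point; timing: 15 min plus 2 h at 25 °C; detection: luminescence of leftover ATP; evaluation: % inhibition; control set: DMSO-only wells as low control; replicates: singlicate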
Arr AP2 block = blocks beta-arrestin peptide binding to AP2 adaptin; FITC-arrestin peptide / GST-AP2 beads, flow cytometry; AP2 beta2 appendage carries R879A mutation; inhibition, % at 10 µM; 0.31% of 340,000 active; AID 504490;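 active means inhibition above a set limit, near 3 SD of compounds lacking own fluorescence, cut at about 54% in these data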;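 further: plate controls were DMSO wells for no effect and 5 µM unlabelled arrestin peptide for full effect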
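test system = AP2 appendage R879A on GSH beads | buffer or medium = PBS plus Tween 20 (0.05%) and BSA (0.1%) | incubation = 12 min plus 1 h, RT | detection = bead flow cytometry, FITC channel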
TbMetRS confirm = Trypanosoma brucei MetRS inhibition confirmed | 93% of 1,400 active | inhibition, % at 11.9 µM | AID 624412 | T. brucei MetRS enzyme, luminescence (ATP depletion) | shares compounds with Tb MetRS inh; in the data active means inhibition above about 7%
Jurkat tox = kills Jurkat cells in T. brucei MetRS counterscreen; shares compounds with Tb MetRS inh; Jurkat cells viability, ATP luminescence; inhibition, % at 8.3 µM; 12% of 1,400 active; AID 624413; in the data active means inhibition above about 15%;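 further: 0% = vehicle and 100% = reference inhibitor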
TbMetRS FP orth = orthogonal test for Trypanosoma brucei MetRS inhibitors. shares compounds with Tb MetRS inh. purified T. brucei MetRS, fluorescence polarization. inhibition, % at 11.9 µM. 44% of 1,400 active; in the data active means inhibition above about 17%;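 further: 0% = vehicle wells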
The depositor's hits bear a star; . = not tested or not shown.

SMILES	MT1-MMP act inh	SKN-1 inh	Rin1 Abl inh	Tb MetRS inh	Arr AP2 block	TbMetRS confirm	Jurkat tox	TbMetRS FP orth
COc1ccc(NC(=O)COc2cccc(-n3cnnn3)c2)cc1	-3.5	-6.4	2.8	10.0*	3.2	19.9*	-0.7	13.1
CN(CC(=O)Nc1ccc(Cl)c(C(F)(F)F)c1)C(=O)CCNC(=O)c1ccco1	0.0	15.0	1.4	0.7	0.3	.	.	.
Cc1ccc(S(=O)(=O)N2CC3C(=O)C[C@@H](c4ccccc4)N(S(=O)(=O)c4ccc(CCCOCCOCCNC(=O)OC(C)(C)C)cc4)C3CC2c2ccccc2)cc1 (stereo not given in full)	3.7	-1.6	.	0.2	.	.	.	.
Cc1cccc(C)c1-n1nnnc1-c1nc2cc3ccccc3cc2[nH]c1=O	-0.5	2.1	.	54.3*	.	55.8*	70.4*	19.4*
Cc1cc(-c2ccc(C(C)C)c(S(=O)(=O)N3CCN(c4ccccn4)CC3)c2)on1	-3.8	-6.4	1.6	8.0*	-4.8	12.4*	50.5*	4.2
Cc1cc(C)c(C)c(S(=O)(=O)N2CCN(C(=O)C3CSC4(C)CCC(=O)N34)CC2)c1C (stereo not given)	3.4	-2.0	8.3	-0.5	-0.2	.	.	.
COc1ccc(OC)c(-n2c(SCC(N)=O)nnc2-c2c[nH]c3ccccc23)c1	-2.9	-3.3	-1.3	9.7*	21.9	20.3*	6.2	9.9
Cc1cc2c(c(=O)n1CCN(C)C)C(c1ccc(Cl)cc1)C(C#N)=C(N)O2 (stereo not given)	2.1	19.6	-0.8	-0.1	-2.9	.	.	.
O=c1c2cc(Br)ccc2[nH]c(=S)n1Cc1ccccn1	.	-15.6	2.0	10.3*	-6.7	21.1*	-6.7	5.3
Nc1cc(=O)[nH]c(SCC(=O)Nc2ccc(Cl)c(Cl)c2)n1	3.4	-6.2	-7.0	1.7	2.6	.	.	.
CCOC(=O)Cc1nnc(NC(=O)Nc2ccccc2)s1	2.2	-7.9	-3.9	15.8*	-6.2	23.0*	7.5	15.0
Cc1cccc(S(=O)(=O)N2C[C@@H](O)COC[C@@H]3O[C@H](CC(=O)NCCCN4CCOCC4)CC[C@H]32)c1	1.9	-10.9	.	-0.7	.	.	.	.
O=C(Nc1cccc(-c2nc3ccccc3[nH]2)c1)c1ccco1	9.1	2.3	-3.3	5.7*	4.0	8.8*	6.6	15.5
COc1ccc(N2CCC(CNC(=O)Nc3ccc(Cl)cc3)C2)cc1 (stereo not given)	-1.5	17.3	-2.0	13.8*	7.0	28.7*	10.9	25.4*
OC(CN1CCN(C(c2ccccc2)c2ccccc2)CC1)c1ccc(Br)cc1 (stereo not given)	-5.2	11.6	2.5	-1.1	24.9	.	.	.
Cc1ccc(S(=O)(=O)N2CCCCC2)cc1C(=O)N(CCc1ccccc1)Cc1ccccc1	-11.2	4.7	1.7	-0.4	0.7	.	.	.
C=Cc1ccc(CC2(C)C(=O)Nc3ccc(-c4cccnc4)cc32)cc1 (stereo not given)	-15.9	28.8	-5.2	-0.1	.	.	.	.
CC1(C)NC(=O)N(CCCCOc2ccc(Br)cc2Cl)C1=O	-2.9	4.0	0.1	4.4	-2.5	.	.	.
Cc1cccc(C(=O)OCC(=O)NCc2ccc(Cl)cc2)c1	2.0	-7.5	0.3	-0.1	.	.	.	.
Cc1cccc(-c2cnc(C(O)c3ccc(Cl)cc3C)[nH]2)c1 (stereo not given)	1.7	8.1	2.3	-0.3	.	.	.	.
CCn1c(=O)cc(SCC(=O)NCc2ccco2)c2ccccc21	2.0	16.7	-60.3	0.0	5.3	.	.	.
CCN1CCCC1Cn1cnc2c([nH]c3ccc(Cl)cc32)c1=O (stereo not given)	-1.1	-7.9	-7.0	10.1*	4.4	14.4*	0.4	14.4
COc1ccc(NC(=O)c2cc(C3CCCCN3S(=O)(=O)c3cccs3)on2)c(C)c1 (stereo not given)	4.8	-13.6	2.7	0.0	.	.	.	.
O=C(O)C1(O)C[C@@H](O)C(O)[C@H](O)C1 (stereo not given in full)	-2.0	-13.6	0.9	-0.7	-4.9	.	.	.
NC(CCc1ccccc1)c1csc(Nc2nccc(C(F)(F)F)n2)n1 (stereo not given)	0.4	2.0	1.9	-0.2	.	.	.	.
SMILES	MT1-MMP act inh	SKN-1 inh	Rin1 Abl inh	Tb MetRS inh	Arr AP2 block	TbMetRS confirm	Jurkat tox	TbMetRS FP orth
Oc1[nH]c2ccccc2c1N=Nc1ccccn1	2.4	5.7	-1.7	-0.3	-6.2	.	.	.
O=C(CSc1nc2ccccc2[nH]1)NC1CCS(=O)(=O)C1 (stereo not given)	4.7	-5.4	-1.2	9.3*	10.4	17.6*	5.6	-2.6
CC1(Oc2ccc(Cl)cc2)CCN(Cc2ccc(-c3ccccn3)cc2)C1 (stereo not given)	1.2	5.9	-5.4	-0.1	.	.	.	.
CC(C)CNC(=O)c1cccc2c(-c3cccc(C(N)=O)c3)coc12	0.9	15.8	0.4	-0.2	.	.	.	.
Cc1cc(NC(=O)COC(=O)CCCOc2ccc(Cl)cc2C)no1	-1.4	11.1	3.3	6.5*	3.2	11.5*	-0.7	8.2
Nc1ncnc2nc(SCc3ccc(Cl)cc3Cl)[nH]c12	-4.7	13.1	-1.9	12.5*	3.2	32.4*	15.5*	12.4
Brc1ccc(-c2nnc3sc(CNCc4ccc5c(c4)OCO5)cn23)cc1	3.0	-1.5	-20.6	33.1*	8.0	48.4*	2.1	25.4*
O=C(NNC(=O)c1cc(Br)ccc1Cl)c1csc(N2CCOCC2)n1	2.6	19.6	3.1	-0.1	-16.0	.	.	.
O=C(CN1CCN(CCC(=O)Nc2ccccc2F)CC1)Nc1ccc(Cl)cc1	7.9	-16.1	-2.5	6.4*	9.5	-0.6	9.0	2.5
O=C(Nc1ccc(Cl)c(Cl)c1)OCCNC(=O)c1cccc(Cl)c1	4.2	-20.4	-2.1	39.6*	23.3	58.2*	4.7	35.1*
Nc1cc(=O)[nH]c(SCC(=O)Nc2cc(Cl)cc(Cl)c2)n1	1.0	5.1	-2.3	28.8*	15.9	48.8*	0.8	27.9*
CCN(CC)c1ncnc2c1ncn2[C@H]1CN(Cc2cccnc2)C[C@@H](CO)O1	1.6	7.9	2.9	-0.1	.	.	.	.
CC1C/C(=C/c2cccs2)C(=O)/C(=C/c2cccs2)C1 (stereo not given)	-8.2	18.1	3.2	-0.4	-18.0	.	.	.
Cc1ccc(CN2CC(C(=O)Nc3ncccc3C)CC2=O)cc1 (stereo not given)	0.8	-0.9	1.4	-0.3	6.8	.	.	.
COc1ccc(CC(=O)OCC(=O)Nc2ccc(Br)cc2)cc1	1.7	6.9	-0.7	11.0*	22.0	30.9*	-9.1	25.0*
CCOC(=O)C(/C=C(\C#N)C(=O)OCC)=C(/N)N1CCN(c2ccccc2)CC1	1.2	13.2	-2.6	40.5*	8.6	57.6*	1.1	28.3*
O=C(C(=O)N1CCN(c2cccc(Cl)c2)CC1)c1c[nH]c2ccccc12	-3.4	18.5	0.4	9.4*	-0.2	12.2*	-0.3	6.8

Screening results deposited in PubChem BioAssay by several laboratories.
